Assay results: BindingDB's records for doi:10.1021/jm991078x (Insituto De Qu?mica M?dica (Csic), 1999)

What was measured:
[1] = target: T1, Cholecystokinin receptor type A (Rattus norvegicus, UniProt P30551); test: Binding affinity by competitive inhibition of the radioligand [3H]pCCK-8 at Cholecystokinin type A receptor from rat pancreas
T1 sequence (P30551 whole entry): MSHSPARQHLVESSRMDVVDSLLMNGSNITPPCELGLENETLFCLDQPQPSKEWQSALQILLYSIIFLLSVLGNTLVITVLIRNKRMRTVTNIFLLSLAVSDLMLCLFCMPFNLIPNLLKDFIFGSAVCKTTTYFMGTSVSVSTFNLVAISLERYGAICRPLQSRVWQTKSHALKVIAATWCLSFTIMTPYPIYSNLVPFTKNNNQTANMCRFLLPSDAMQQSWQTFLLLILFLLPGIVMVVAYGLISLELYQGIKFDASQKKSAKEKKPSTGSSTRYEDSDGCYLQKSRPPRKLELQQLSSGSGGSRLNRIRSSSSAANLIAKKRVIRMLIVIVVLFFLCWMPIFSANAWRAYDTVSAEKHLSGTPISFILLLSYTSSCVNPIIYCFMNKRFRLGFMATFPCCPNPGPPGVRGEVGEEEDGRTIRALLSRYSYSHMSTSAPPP
Summary of the method: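 Rat pancreas homogenized in Pipes HCl pH 6.5 with 30 mM MgCl2, centrifuged twice at 50000g, 4 °C. Membranes (0.2 mg protein/tube) incubated with 0.5 nM [3H]pCCK-8 plus bacitracin and soybean trypsin inhibitor (0.2 mg/mL each) for 120 min at 25 °C. […]. Seven concentrations in triplicate, at least three experiments.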

[2] = target: T2, Gastrin/cholecystokinin type B receptor (Rattus norvegicus, UniProt P30553); test: Binding affinity by competitive inhibition of the radioligand [3H]pCCK-8 at Cholecystokinin type B receptor from rat cerebral cortex membrane
T2 sequence (P30553 whole entry): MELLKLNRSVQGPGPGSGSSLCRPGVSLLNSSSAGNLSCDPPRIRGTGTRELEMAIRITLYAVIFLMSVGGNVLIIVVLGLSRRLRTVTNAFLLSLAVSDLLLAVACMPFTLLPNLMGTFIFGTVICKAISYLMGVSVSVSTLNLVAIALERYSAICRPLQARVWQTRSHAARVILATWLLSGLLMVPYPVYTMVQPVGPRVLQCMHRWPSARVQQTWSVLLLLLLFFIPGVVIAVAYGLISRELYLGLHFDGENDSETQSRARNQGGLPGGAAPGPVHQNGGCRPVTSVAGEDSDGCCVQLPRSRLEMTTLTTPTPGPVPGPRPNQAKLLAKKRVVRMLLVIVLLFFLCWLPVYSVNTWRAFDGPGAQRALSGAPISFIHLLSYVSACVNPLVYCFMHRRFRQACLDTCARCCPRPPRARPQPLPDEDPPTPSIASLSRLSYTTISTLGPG

IC50 [1] | IC50 [2] | SMILES
> 1 µM | > 10 µM | O=C(N[C@H]1CCCN2C(=O)N(Cc3ccccc3)C(=O)C[C@H]12)c1cc2ccccc2[nH]1
> 1 µM | > 10 µM | O=C(Cc1c[nH]c2ccccc12)N[C@H]1CCCN2C(=O)N(Cc3ccccc3)C(=O)C[C@@H]12 [N-((4aS,5S)-2-Benzyl-1,3-dioxo-octahydro-pyrido[1,2-c]pyrimidin-5-yl)-2-(1H-indol-3-yl)-acetamide; compound with 1H-indole-3-carboxylic acid ((4aR,5R)-2-benzyl-1,3-dioxo-octahydro-pyrido[1,2-c]pyrimidin-5-yl)-amide]
